According to ChEMBL document CHEMBL2176895, “Bacterial reduction as means for colonic drug delivery: can other chemical groups provide an alternative to the azo bond?” (J Med Chem, 2012):

How the values were obtained:
[1] = Drug metabolism in Sprague-Dawley rat cecal contents assessed as colonic bacteria-mediated rate for final reduction product formation relative to sulfasalazine reduction rate; assay type: ADME
How it was run: (§1)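 The reduction was followed by reversed-phase HPLC with photodiode-array detection on a C18 column at 30 °C and 1 mL/min. Elution used a gradient of methanol against 50 mM potassium phosphate buffer, pH 6.8, containing 0.1% tetrabutylammonium hydroxide.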

[2] = Drug metabolism in Sprague-Dawley rat cecal contents assessed as accumulation of colonic bacteria-mediated final reduction product level at 2 mM; assay type: ADME; conditions: 2000 µM; how it was run: as §1

Row | SMILES | Ratio [1] | Drug metabolism [2]
1 | CN(C)c1ccc([N+](=O)[O-])cc1C(=O)O | 0.724 | 
2 | O=C(O)c1cc([N+](=O)[O-])ccc1O | 0.45 | Active
3 | O=C(O)c1cc(SSc2ccc(O)c(C(=O)O)c2)ccc1O |  | Active
4 | Cc1ccc([N+](=O)[O-])cc1C(=O)O | 0.603 | 
5 | O=C(O)c1cc([N+](=O)[O-])ccc1Cl | 1.013 | 
6 | O=C(O)c1ccc([N+](=O)[O-])cc1C(=O)O | 0.113 | 
7 | O=C(O)c1cc(C(=O)O)cc([N+](=O)[O-])c1 | 0.128 | 
8 | O=C(O)c1cc([N+](=O)[O-])cc(C(F)(F)F)c1 | 1.222 | 
9 | O=C(O)c1cccc([N+](=O)[O-])c1 | 0.759 | 
10 | O=C(O)c1cc(/N=N/c2ccc(O)c(C(=O)O)c2)ccc1O [OLSALAZINE] |  | Active
